This experiment addresses Integrase (Human immunodeficiency virus 1, UniProt Q7ZJM1). Kind of experiment: Log of inhibitory concentration against human immunodeficiency virus type 1 integrase. The method, boiled down: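 Strand transfer ELISA using recombinant His-tagged HIV-1 integrase expressed in E. coli BL21(DE3). 20 nM biotinylated processed viral DNA substrate is preincubated with 300 nM integrase for 5 min at 37 °C. Serial compound dilutions and 50 nM target DNA are then added in 20 mM Hepes pH 7.5, 25 mM NaCl, 5 mM MnCl2, 2 mM DTT, 50 µg/mL BSA and incubated 2 h at 37 °C. Products are captured on streptavidin plates, detected with anti-FITC peroxidase antibody and read by chemiluminescence.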

One may read the IC50 as the concentration that gives 50% inhibition. A higher IC50 goes with a need for much substance.

Sequence of Integrase (Q7ZJM1 whole entry): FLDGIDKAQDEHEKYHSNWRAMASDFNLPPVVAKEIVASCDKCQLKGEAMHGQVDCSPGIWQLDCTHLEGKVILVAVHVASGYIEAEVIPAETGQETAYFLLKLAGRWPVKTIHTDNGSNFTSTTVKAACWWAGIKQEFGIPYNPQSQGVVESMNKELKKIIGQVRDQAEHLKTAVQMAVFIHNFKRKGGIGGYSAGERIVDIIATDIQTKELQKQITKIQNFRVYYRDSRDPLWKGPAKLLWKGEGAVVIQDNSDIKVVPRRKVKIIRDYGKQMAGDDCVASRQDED

`COc1ccc(Cn2c(=O)c3c(=O)c4[nH]cc[nH]c4c(=O)c3c2=O)cc1`: the IC50 was 562 nM. Turning to `O=c1c2[nH]cc[nH]c2c(=O)c2c(=O)n(Cc3ccc(Cl)cc3)c(=O)c12`, the 50% inhibitory concentration (IC50) is 417 nM.

Molecule `COc1cccc(Cn2c(=O)c3c(=O)c4[nH]cc[nH]c4c(=O)c3c2=O)c1OC` registered an IC50 of 427 nM. In the case of `COc1ccc(Cn2c(=O)c3c(=O)c4[nH]cc[nH]c4c(=O)c3c2=O)c(OC)c1` it was 427 nM; in that of `O=c1c2[nH]cc[nH]c2c(=O)c2c(=O)n(CCc3ccccc3)c(=O)c12`, 2040 nM. For `O=c1c2[nH]cc[nH]c2c(=O)c2c(=O)n(Cc3ccc(F)cc3)c(=O)c12`, the IC50 came to 417 nM. This IC50 lies about 4.9-fold lower than the previous one. `O=c1c2[nH]cc[nH]c2c(=O)c2c(=O)n(Cc3cccc(F)c3)c(=O)c12`: it took 562 nM to reach half-maximal inhibition (IC50). Consider `O=c1c2[nH]cc[nH]c2c(=O)c2c(=O)n(CCc3ccc4c(c3)OCO4)c(=O)c12`, for which half-maximal inhibition (IC50) was put at 1410 nM. In the case of `O=c1c2[nH]cc[nH]c2c(=O)c2c(=O)n(Cc3ccc(OC(F)(F)F)cc3)c(=O)c12` it was 2040 nM; in that of `O=c1c2[nH]cc[nH]c2c(=O)c2c(=O)n(Cc3cccc(C(F)(F)F)c3)c(=O)c12`, 427 nM. In the case of `O=c1c2[nH]cc[nH]c2c(=O)c2c(=O)n(Cc3ccc4c(c3)OCO4)c(=O)c12` it was 562 nM.

For the origin of these results see BindingDB's records for doi:10.1021/jm049559q (Tibotec, 2005).
